Rin1-Abl PPI inh: human Rin1-Abl interaction inhibition | TR-FRET Rin1/Abl binding, biochemical | P00519+Q13671 | inhibition, % at 7.35 µM | actives 0.4% (n = 360,000); in the data active = inhibition above about 5%, passing the limit was not always enough
Rce1 inhib: inhibitors of yeast Ras-converting enzyme; calls only; Q03530; yeast membranes, quenched prenylated peptide cleavage fluorescence; actives 0.27% (n = 290,000);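 active = fall in fluorescence gain of 50% or more versus controls, with final raw signal at or below 3038400; inconclusive = same 50% fall but final raw signal above 3038400; inactive = fall in fluorescence gain under 50%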
Myeloid diff MLP: compounds promoting myeloid differentiation; ER-HoxA9 myeloid progenitors, lysozyme-GFP differentiation, flow cytometry; calls only at 10 µM; actives 1% (n = 360,000);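 active = normalized GFP-positive differentiation at or above the plate's own cutoff, the solvent-only control mean plus 3 SD; inconclusive = no clear call, values can overlap the other calls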;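 also: cells exposed to compound for four days before flow analysis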
GRK2 aptamer HTS: human GRK2 inhibition via aptamer displacement | P25098 | bead flow cytometry, FAM-aptamer displacement from GRK2 | inhibition of aptamer binding, % at 10 µM | actives 0.59% (n = 330,000) | AID 488847;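 active = inhibition of aptamer binding above 40%, roughly 3 SD of noise, on plates passing a quality check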;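 also: median bead fluorescence of bound FAM aptamer so fluorescent compounds give negative values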
T cell HTS: T cell immune modulation candidate. 2C CD8+ T cell-vesicle binding, flow cytometry; stronger effect = lower value. response (vesicle binding), % at 7 µM. actives 0.068% (n = 330,000). AID 2052;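 active = response, share of CD8 T cells binding vesicles, and their 90th percentile fluorescence all below set limits, cut at about 80% in these data, passing the limit was not always enough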;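 also: values below 100% mean blocked vesicle binding to the CD8+ T cells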
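Assay system – 2C mouse CD8+ T cells · Also added – QL9-loaded Drosophila micro-vesicles · Timing – Cell–vesicle co-incubation 1.5 h at 37 °C, staining 20 min on ice · Signal – flow cytometry of vesicle-bound cells · Measure – percent CD8+ FL2 mean versus row control · Controls – Peptide-free naked vesicles (low) and QL9 vesicles with 0.7% DMSO vehicle (high)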
SKN-1 inh: blocks SKN-1 activity in C. elegans; C. elegans VP596 Pgst-4::GFP/RFP ratio, acrylamide-induced, 24 h; inhibition, % at 21.8 µM; actives 0.49% (n = 360,000); AID 624304;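 active = interference check ratio from 0.5 to 1.5 plus GFP to RFP signal ratio inhibition reaching or exceeding a fixed threshold, cut at about 30% in these data, passing the limit was not always enough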
GRK2 inh confirm: human GRK2 inhibition confirmation, cherry pick 1. actives 4% (n = 2,000). shares compounds with GRK2 aptamer HTS. bead-bound GRK2, FAM-aptamer displacement, flow cytometry. aptamer displacement, % at 10 µM;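 active = aptamer displacement above 40%, near three times the noise of non-fluorescent compounds, on plates passing quality checks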;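 also: negative values mostly reflect intrinsic compound fluorescence rather than true enhancement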
Aptamer quench 1: quenches fluorescent RNA aptamer, GRK2 hit artifact. shares compounds with GRK2 aptamer HTS. Fluorescent RNA aptamer beads, quenching, flow cytometry; stronger effect = higher value. fluorescence change (kMESF span), kMESF (no concentration beside the values). 110 tested, under 10 active. AID 504521;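 active = compounds whose bead fluorescence drops by more than 37 kMESF across the dose range, marking them as dye quenchers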
FAM quench CP1: quenches fluorescent RNA aptamer, GRK2 hit artifact; shares compounds with GRK2 aptamer HTS; Carboxyfluorescein RNA aptamer on beads, flow cytometry quenching; stronger effect = lower value; fluorescence response (% of DMSO), % at 10 µM; 2,000 tested, under 10 active;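 active = compounds that quench the bead-bound fluorescent RNA probe, cutting fluorescence to under half of the solvent control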;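 also: counterscreen run without GRK2 so only probe quenching by compound is measured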
GRK2 confirm 2: confirmation of human GRK2 inhibitors binding RNA aptamer site | inhibition of aptamer binding, % at 10 µM | 360 tested, under 10 active | shares compounds with GRK2 aptamer HTS | bead-bound GRK2, FAM-aptamer displacement, flow cytometry;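 active = inhibition of aptamer binding above 40%, about triple the noise seen with nonglowing compounds, on plates passing quality control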;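 also: negative values mostly come from compounds that fluoresce themselves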
FAM quench SP: aptamer fluorescence quenching in GRK2 counter-screen. AID 588494. shares compounds with GRK2 aptamer HTS. carboxyfluorescein RNA aptamer beads, flow cytometry quenching; stronger effect = lower value. 360 tested, under 10 active. fluorescence response vs DMSO, % at 10 µM;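 active = response vs DMSO under 50%, meaning signal dropped by over half, treated as fluorescence quencher; inconclusive = no clear call, values can overlap the other calls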;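 also: labelled aptamer on streptavidin beads without GRK2 as a quench counter-screen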
FAM quench DR: quenches fluorescent RNA aptamer, GRK2 hit artifact; shares compounds with GRK2 aptamer HTS; Bead-bound FAM RNA aptamer fluorescence quenching, flow cytometry; stronger effect = lower value; fluorescence ratio to DMSO, % at 11.1 µM; 35 tested, under 10 active; AID 588496;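 active = compounds that dim the fluorescent label, raw bead signal shifting by over 33 units between lowest and highest dose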
Large screens that a line does not name were inactive (follow-up assays come after a bar, where shown). Compounds with a hit are over-represented: about 2.6% of the library has one in this group of screens.

Cc1c(/C=C2\SC(=Nc3cccc(C(=O)O)c3)NC2=O)c2ccccc2n1C	GRK2 aptamer HTS 64 | GRK2 inh confirm inactive | FAM quench CP1 inactive
Cc1cc(C)c(OCC(=O)N2CCN(c3ncc(C(F)(F)F)cc3Cl)CC2)c(C)c1	GRK2 aptamer HTS 80 | GRK2 confirm 2 inactive | FAM quench SP inactive
CN(C)CCCn1c(SCc2c(Cl)cccc2Cl)nnc1-c1ccncc1	GRK2 aptamer HTS 44.0 | GRK2 confirm 2 inactive | FAM quench SP inactive
CCOCc1nnc(NC(=O)c2ccco2)s1	none
COC(=O)c1ccccc1NC(=O)CCS(=O)(=O)c1ccc(Br)s1	none | GRK2 inh confirm inactive | Aptamer quench 1 inactive | FAM quench CP1 inactive | FAM quench DR inactive
COc1ccc(C2(c3ccc(OC)cc3)NC(=O)NC2=O)cc1	none
O=C(c1ccc(-c2ccccc2)c(F)c1)C1CCCN(CCCn2cccn2)C1 (centres undefined)	none | GRK2 inh confirm inactive | FAM quench CP1 inactive
CCOC(=O)C(=O)NCC(c1ccco1)S(=O)(=O)c1cccs1 (centres undefined)	none
Cc1cc(NC(=O)c2ccccc2C)n(-c2cccc(F)c2)n1	GRK2 aptamer HTS 100 | GRK2 inh confirm inactive | FAM quench CP1 inactive
Cc1nc(CN2CCOCC2)cc(=O)[nH]1	GRK2 aptamer HTS 48 | GRK2 inh confirm inactive | FAM quench CP1 inactive
C=CCn1c(CNC(=O)c2ccco2)nnc1SCC(=O)c1ccccc1	GRK2 aptamer HTS 80 | GRK2 inh confirm inactive | FAM quench CP1 inactive
CC(C)CN1C(=O)C(=O)N(CC(=O)N(C)CC(=O)Nc2ccc(Cl)c(C(F)(F)F)c2)C1=O	none (no result: Rce1 inhib)
O=C1C=C(NNC(=O)c2ccncc2)CC(c2ccccc2)C1 (centres undefined)	none
Cc1cccc(N(CC(N)=O)S(C)(=O)=O)c1C	none | GRK2 inh confirm inactive | FAM quench CP1 inactive
COc1ccc(-c2nc(CS(=O)CC(=O)NCCCN3CCCC(C)C3)c(C)o2)cc1OC (centres undefined)	none
COc1cc(/C=C2\CCc3c2nc2ccccc2c3C(=O)O)cc(OC)c1OC	GRK2 aptamer HTS 62 | GRK2 inh confirm 45 | Aptamer quench 1 inactive | FAM quench CP1 inactive
CC1(C)CC2(OC2c2ccccc2[N+](=O)[O-])C(=O)c2ccccc21 (centres undefined)	none (no result: Rce1 inhib, GRK2 aptamer HTS, T cell HTS)
CCN1CCN(CCCNC(=O)CCC(=O)N2CCOc3ccccc32)CC1	none
O=C(c1cnn2c(C(F)(F)F)cc(-c3ccccc3)nc12)N1CCCc2ccccc21	none
O=C(O)c1ccc(OC(F)(F)C(F)C(F)(F)F)cc1 (centres undefined)	GRK2 aptamer HTS 76 | GRK2 inh confirm inactive | FAM quench CP1 inactive
Cc1ccc(-c2ccccc2)n1-c1ccc(C(=O)O)cc1	GRK2 aptamer HTS 51 (no result: Rce1 inhib) | GRK2 inh confirm inactive | FAM quench CP1 inactive | GRK2 confirm 2 inactive | FAM quench SP inactive
Cc1cc2cc(CNS(=O)(=O)c3ccc4ccccc4c3)ccc2n1C	none
COCC1CCCCN1C(=O)c1cccc(OC2CCN(S(C)(=O)=O)CC2)c1 (centres undefined)	none
CN(C)C(=O)C[C@@H]1C=C[C@@H](NC(=O)C2CCC2)[C@@H](CO)O1	none (no result: Rin1-Abl PPI inh, Rce1 inhib, GRK2 aptamer HTS, T cell HTS)
CCOc1ccc2nc(N3C(=O)/C(=C/c4ccccc4)NC3=S)sc2c1	none
Cc1ccc(C)c(NC(=S)NC(=O)c2cncc(Br)c2)c1	GRK2 aptamer HTS 79 | GRK2 inh confirm inactive | FAM quench CP1 inactive
COc1ccc(NC(=O)CN(C)C2CCCCC2)cc1Cl	none
Cc1cc(N)nc(SCC(=O)N2C(C)CCCC2C)n1 (centres undefined)	GRK2 aptamer HTS 50.0 | GRK2 inh confirm inactive | FAM quench CP1 inactive
CCOc1ccc(NC(=O)CN(C)C(=O)COc2cccc3c2OC(C)(C)C3)cc1OCC	GRK2 aptamer HTS 98 (no result: Rce1 inhib) | GRK2 inh confirm inactive | FAM quench CP1 inactive
C=CCN1C(=O)c2ccc(C(=O)N(CCC)CC(=O)Nc3ccccc3C)cc2C1=O	GRK2 aptamer HTS 99.0 | GRK2 inh confirm inactive | FAM quench CP1 inactive
COc1ccc(OC)c(N(C(=O)c2ccco2)C(C(=O)NC2CCCC2)c2ccc(N3CCOCC3)cc2)c1 (centres undefined)	none
CCOC(=O)N1CCN(C(=O)CCC(=O)N2CCOc3ccc(C)cc32)CC1	GRK2 aptamer HTS 93 | GRK2 inh confirm inactive | FAM quench CP1 inactive
Cc1ccccc1NC(=O)CCS(=O)(=O)c1ccc(Br)s1	GRK2 aptamer HTS 67 | GRK2 inh confirm inactive | Aptamer quench 1 inactive | FAM quench CP1 inactive | FAM quench DR inactive
COc1ccc(C(CNC(=O)c2cc(S(=O)(=O)N3CCN(c4ccccc4)CC3)ccc2Cl)N(C)C)cc1 (centres undefined)	none (no result: Rce1 inhib)
CN(CCc1ccccc1)C(=O)c1ccc(NC(=O)Cc2ccc(NC(=O)C3CCCN(C(=O)C4CCC4)C3)cc2)cc1 (centres undefined)	none (no result: Rce1 inhib, GRK2 aptamer HTS, T cell HTS)
CCN(CC)CCNC(=O)C(=O)Nc1ccc(C(=O)OC)cc1	none
Cc1c(C(=O)NCc2ccccc2C(F)(F)F)sc(=O)n1Cc1ccc2c(c1)OCO2	none (no result: Rce1 inhib, GRK2 aptamer HTS, T cell HTS)
CCOc1ccc(NC(=O)CC2C(=O)N(CC)C(=S)N2CCNC(C)=O)cc1 (centres undefined)	GRK2 aptamer HTS 70.0 | GRK2 confirm 2 inactive | FAM quench SP inactive
Cc1c(C(=O)Nc2ccc(F)cc2)oc2ccc(S(=O)(=O)N3CC(C)CC(C)C3)cc12 (centres undefined)	none | GRK2 inh confirm inactive | FAM quench CP1 inactive
COc1ccccc1Cc1c(-c2ccc(C#N)cc2)nc2c(C)cc(Br)cn12	none (no result: Rce1 inhib, GRK2 aptamer HTS, T cell HTS)
COc1ccc(NC(=O)N(C)C[C@H]2Oc3ccc(NC(=O)CCC(F)(F)F)cc3C(=O)N([C@H](C)CO)C[C@@H]2C)cc1	GRK2 aptamer HTS 73 (no result: Rce1 inhib) | GRK2 confirm 2 inactive | FAM quench SP inactive
CCCCc1nc2sc3c(c2c(=O)[nH]1)CCC3	GRK2 aptamer HTS 58 | GRK2 inh confirm inactive | FAM quench CP1 inactive
Cn1c(CSCc2ccccc2)nnc1SCC(=O)Nc1nccs1	GRK2 aptamer HTS 50 | GRK2 inh confirm inactive | FAM quench CP1 inactive
Cc1c(S(=O)(=O)N(C)C2CCCCC2)c(=O)n(C)c(=O)n1C	none
